# Experimental data from paper PMC4021529 (British Journal of Cancer, 2014).
# Where “and” joins values, the source holds several entries; their conditions need not be identical. Equal entries are not always repeated.
# Experiments:
# [1] = Phase I 3+3 dose escalation: MTD and dose-limiting toxicities; format: in vivo, human; conditions: for maximum tolerated dose (MTD): Asian patients
# Procedure, shortened: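 Open-label 3+3 escalation run separately for each schedule. Test compound given as a 2-h IV infusion every 3 weeks: A on day 1 (100, 200, 250, 300 mg, up to 400), B on days 1 and 8 (50, 100, 150, 200 mg, up to 250). MTD was the highest dose with DLT in ≤1 of 6 patients in course 1. Graded by CTCAE v3.0. Up to 18 patients treated at the MTD.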
# Adverse events = format: in vivo, human
# [2] = schedule A, 100 mg (n=3), irrespective of relatedness
# [3] = schedule A, 250 mg (n=6), irrespective of relatedness
# [4] = schedule A, 300 mg (n=17), irrespective of relatedness
# [5] = schedule A, 350 mg (n=3), irrespective of relatedness
# [6] = schedule A, total (n=32), irrespective of relatedness
# [7] = schedule B, 50 mg (n=4), irrespective of relatedness
# [8] = schedule B, 100 mg (n=4), irrespective of relatedness
# [9] = schedule B, 150 mg (n=16), irrespective of relatedness
structure (smiles),measurement,setting,value
CC[C@@H]1C(=O)N(C)c2cnc(Nc3ccc(C(=O)N[C@H]4CC[C@H](N5CCN(CC6CC6)CC5)CC4)cc3OC)nc2N1C(C)C [volasertib],time of occurrence of DLTs,[1]; both schedules,8–15 treatment days
same,patients with DLTs during course 1,"[1]; expansion cohort schedule A, 300 mg",Four patients
same,patients with DLTs,"[1]; expansion cohort schedule B, 150 mg",None
same,patients with thrombocytopenia (grade 4) as DLT in first course,"[1]; schedule A, 300 mg (MTD)",Two patients
same,patients with a DLT related to neutropenia,"[1]; schedule A, 300 mg (MTD), 17 patients",Four patients
same,DLTs during course 1,"[1]; schedule A, 300 mg (n=6), dose escalation",No DLTs
same,duration of febrile neutropenia reported as DLT,"[1]; schedule A, 300 mg, two patients",3 days and 4 days
same,patients with DLTs in first treatment course,"[1]; schedule A, 350 mg (n=3)",All three patients
same,maximum tolerated dose (MTD),[1]; schedule A: 2-h i.v. infusion day 1 every 3 weeks,300 mg
same,DLTs of thrombocytopenia (grade 4),[1]; schedule B,no DLTs
same,patients with DLTs in first treatment course,"[1]; schedule B, 200 mg (n=3)",two out of three patients
same,maximum tolerated dose (MTD),[1]; schedule B: 2-h i.v. infusion days 1 and 8 every 3 weeks,150 mg
same,DLTs after intra-individual dose escalation from MTD to a higher dose,"[1]; up to 350 mg (schedule A, 3 patients) and 200 mg (schedule B, 1 patient)",No DLTs
same,deaths during the study,"Adverse events; all due to underlying cancer, none considered related to volasertib",three deaths
same,"Abdominal pain grade 3, number of patients",Adverse events; [2],1 n
same,"Anaemia grade 3, number of patients",Adverse events; [2],1 n
same,"Fatigue grade 3, number of patients",Adverse events; [2],1 n
same,"Neutropenia grade 3, number of patients",Adverse events; [2],1 n
same,"Thrombocytopenia grade 3, number of patients",Adverse events; [2],1 n
same,"Upper GI haemorrhage grade 3, number of patients",Adverse events; [2],1 n
same,"Anaemia grade 3, number of patients",Adverse events; [3],3 n
same,"Anaemia grade 4, number of patients",Adverse events; [3],1 n
same,"Hypokalaemia grade 3, number of patients",Adverse events; [3],1 n
same,"Ileus grade 3, number of patients",Adverse events; [3],1 n
same,"Leukopenia grade 4, number of patients",Adverse events; [3],1 n
same,"Neutropenia grade 4, number of patients",Adverse events; [3],2 n
same,"Thrombocytopenia grade 3, number of patients",Adverse events; [3],1 n
same,"Thrombocytopenia grade 4, number of patients",Adverse events; [3],1 n
same,"Abdominal pain grade 3, number of patients",Adverse events; [4],2 n
same,"Anaemia grade 3, number of patients",Adverse events; [4],2 n
same,"Anaemia grade 4, number of patients",Adverse events; [4],2 n
same,"Fatigue grade 3, number of patients",Adverse events; [4],1 n
same,"Febrile neutropenia grade 3, number of patients",Adverse events; [4],1 n
same,"Febrile neutropenia grade 4, number of patients",Adverse events; [4],1 n
same,"Infection grade 3, number of patients",Adverse events; [4],1 n
same,"Leukopenia grade 3, number of patients",Adverse events; [4],7 n
same,"Neutropenia grade 3, number of patients",Adverse events; [4],5 n
same,"Neutropenia grade 4, number of patients",Adverse events; [4],5 n
same,"Pain grade 3, number of patients",Adverse events; [4],1 n
same,"Thrombocytopenia grade 3, number of patients",Adverse events; [4],7 n
same,"Thrombocytopenia grade 4, number of patients",Adverse events; [4],2 n
same,"Anaemia grade 3, number of patients",Adverse events; [5],2 n
same,"Anaemia grade 4, number of patients",Adverse events; [5],1 n
same,"Febrile neutropenia grade 3, number of patients",Adverse events; [5],1 n
same,"Leukopenia grade 3, number of patients",Adverse events; [5],2 n
same,"Neutropenia grade 4, number of patients",Adverse events; [5],3 n
same,"Thrombocytopenia grade 3, number of patients",Adverse events; [5],1 n
same,"Thrombocytopenia grade 4, number of patients",Adverse events; [5],2 n
same,"drug-related anaemia, incidence","Adverse events; schedule A, all doses",40.6%
same,"drug-related leukopenia, incidence","Adverse events; schedule A, all doses",56.3%
same,"drug-related neutropenia, incidence","Adverse events; schedule A, all doses",56.3%
same,"drug-related thrombocytopenia, incidence","Adverse events; schedule A, all doses",62.5%
same,"Abdominal pain grade 3, number of patients",Adverse events; [6],3 (9.4) n (%)
same,"Anaemia grade 3, number of patients",Adverse events; [6],8 (25.0) n (%)
same,"Anaemia grade 4, number of patients",Adverse events; [6],4 (12.5) n (%)
same,"Fatigue grade 3, number of patients",Adverse events; [6],2 (6.3) n (%)
same,"Febrile neutropenia grade 3, number of patients",Adverse events; [6],2 (6.3) n (%)
same,"Febrile neutropenia grade 4, number of patients",Adverse events; [6],1 (3.1) n (%)
same,"Hypokalaemia grade 3, number of patients",Adverse events; [6],1 (3.1) n (%)
same,"Ileus grade 3, number of patients",Adverse events; [6],1 (3.1) n (%)
same,"Infection grade 3, number of patients",Adverse events; [6],1 (3.1) n (%)
same,"Leukopenia grade 3, number of patients",Adverse events; [6],9 (28.1) n (%)
same,"Leukopenia grade 4, number of patients",Adverse events; [6],1 (3.1) n (%)
same,"Neutropenia grade 3, number of patients",Adverse events; [6],6 (18.8) n (%)
same,"Neutropenia grade 4, number of patients",Adverse events; [6],10 (31.3) n (%)
same,"Pain grade 3, number of patients",Adverse events; [6],1 (3.1) n (%)
same,"Thrombocytopenia grade 3, number of patients",Adverse events; [6],10 (31.3) n (%)
same,"Thrombocytopenia grade 4, number of patients",Adverse events; [6],5 (15.6) n (%)
same,"Upper GI haemorrhage grade 3, number of patients",Adverse events; [6],1 (3.1) n (%)
same,"Anaemia grade 3, number of patients",Adverse events; [7],1 n
same,"Infection grade 3, number of patients",Adverse events; [7],1 n
same,"Dyspnoea grade 3, number of patients",Adverse events; [8],1 n
same,"Hypokalaemia grade 3, number of patients",Adverse events; [8],1 n
same,"Abdominal pain grade 3, number of patients",Adverse events; [9],2 n
same,"Anaemia grade 3, number of patients",Adverse events; [9],1 n
same,"Anaemia grade 4, number of patients",Adverse events; [9],2 n
same,"Dizziness grade 3, number of patients",Adverse events; [9],1 n
same,"Fatigue grade 3, number of patients",Adverse events; [9],1 n
same,"Leukopenia grade 3, number of patients",Adverse events; [9],1 n
same,"Neutropenia grade 3, number of patients",Adverse events; [9],2 n
same,"Neutropenia grade 4, number of patients",Adverse events; [9],1 n
same,"Pain grade 3, number of patients",Adverse events; [9],2 n
same,"Rash grade 3, number of patients",Adverse events; [9],1 n
same,"Upper GI haemorrhage grade 3, number of patients",Adverse events; [9],1 n
